# Measurements taken from ChEMBL document CHEMBL1141882, “Synthesis and biological testing of purine derivatives as potential ATP-competitive kinase inhibitors” (J Med Chem, 2005).
# Key:
# [1] = target: Mitogen-activated protein kinase 10 (Rattus norvegicus) (UniProt P49187); experiment: Inhibition of rat c-Jun N-terminal kinase-3 at 30 uM
# Outline: (§1)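 Kinase activity assayed with ATP at 100 µM, deliberately higher than usual assay ATP levels because the inhibitors are assumed ATP-competitive. Results are reported as percent inhibition of each kinase.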
# [2] = target: RAC-alpha serine/threonine-protein kinase (Homo sapiens) (UniProt P31749); experiment: Inhibition of human Protein kinase B alpha at 30 uM; outline: as §1
# [3] = target: Mitogen-activated protein kinase 14 (Homo sapiens) (UniProt Q16539); experiment: Inhibition of human stress-activated protein kinase-2 alpha (p38 MAP-kinase) at 30 uM; outline: as §1
# [4] = target: Dual specificity mitogen-activated protein kinase kinase 1 (Homo sapiens) (UniProt Q02750); experiment: Inhibition of human Mitogen activated protein kinase kinase 1 (MEK1) at 30 uM; outline: as §1
# [5] = target: Protein kinase C alpha type (Homo sapiens) (UniProt P17252); experiment: Inhibition of human Protein kinase C alpha; set-up: concentration or dose not given beside the values; conditions: concentration not given here
# [6] = target: cAMP-dependent protein kinase (PKA) (Homo sapiens) (UniProt P22694+P17612+P22612); experiment: Inhibition of human cAMP-dependent protein kinase (PKA); format: protein assay; set-up: concentration or dose not given beside the values; conditions: concentration not given here
# [7] = target: Ca2+/calmodulin-dependent protein kinase II (CaM kinase II) (Rattus norvegicus) (UniProt P11275+P08413+P15791+P11730); experiment: Inhibition of rat Calcium/calmodulin-dependent protein kinase type II at 30 uM; format: protein assay; outline: as §1
# [8] = target: Glycogen synthase kinase-3 beta (Homo sapiens) (UniProt P49841); experiment: Inhibition of human Glycogen synthase kinase-3 beta at 30 uM; outline: as §1
# [9] = target: Mitogen-activated protein kinase 8 (Homo sapiens) (UniProt P45983); experiment: Inhibition of human c-Jun N-terminal kinase-1 alpha-1 at 30 uM; outline: as §1
# [10] = target: Mitogen-activated protein kinase 9 (Homo sapiens) (UniProt P45984); experiment: Inhibition of human c-Jun N-terminal kinase-2 alpha-2 at 30 uM; outline: as §1
# [11] = target: Mitogen-activated protein kinase 1 (Homo sapiens) (UniProt P28482); experiment: Inhibition of human Mitogen-activated protein kinase 2 at 30 uM; outline: as §1
# [12] = target: Tyrosine-protein kinase Lck (Homo sapiens) (UniProt P06239); experiment: Inhibition of human lymphocyte protein tyrosine kinase Lck at 30 uM; outline: as §1
# [13] = target: RAF proto-oncogene serine/threonine-protein kinase (Homo sapiens) (UniProt P04049); experiment: Inhibition of human RAF proto-oncogene serine/threonine-protein kinase at 30 uM; outline: as §1
# [14] = target: Rho-associated protein kinase 2 (Homo sapiens) (UniProt O75116); experiment: Inhibition of human Rho-dependent protein kinase-II at 30 uM
# [15] = target: Mitogen-activated protein kinase 1 (Homo sapiens) (UniProt P28482); experiment: Inhibition of human Mitogen-activated protein kinase 1 at 30 uM
# Glycogen synthase kinase-3 beta (Homo sapiens), sequence (P49841 whole entry, looked up): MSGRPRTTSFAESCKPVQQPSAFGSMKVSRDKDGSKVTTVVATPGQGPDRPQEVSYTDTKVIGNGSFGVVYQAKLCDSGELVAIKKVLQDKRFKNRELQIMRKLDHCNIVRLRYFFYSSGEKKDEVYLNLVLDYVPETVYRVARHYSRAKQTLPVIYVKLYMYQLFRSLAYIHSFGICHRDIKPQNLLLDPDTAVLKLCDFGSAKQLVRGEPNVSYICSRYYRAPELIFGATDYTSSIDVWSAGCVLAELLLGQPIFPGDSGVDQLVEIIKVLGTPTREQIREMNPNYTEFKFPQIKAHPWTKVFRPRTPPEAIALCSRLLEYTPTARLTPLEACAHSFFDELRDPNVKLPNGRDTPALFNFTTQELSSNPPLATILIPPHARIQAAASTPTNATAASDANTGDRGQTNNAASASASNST
# Mitogen-activated protein kinase 10 (Rattus norvegicus), sequence (P49187 whole entry): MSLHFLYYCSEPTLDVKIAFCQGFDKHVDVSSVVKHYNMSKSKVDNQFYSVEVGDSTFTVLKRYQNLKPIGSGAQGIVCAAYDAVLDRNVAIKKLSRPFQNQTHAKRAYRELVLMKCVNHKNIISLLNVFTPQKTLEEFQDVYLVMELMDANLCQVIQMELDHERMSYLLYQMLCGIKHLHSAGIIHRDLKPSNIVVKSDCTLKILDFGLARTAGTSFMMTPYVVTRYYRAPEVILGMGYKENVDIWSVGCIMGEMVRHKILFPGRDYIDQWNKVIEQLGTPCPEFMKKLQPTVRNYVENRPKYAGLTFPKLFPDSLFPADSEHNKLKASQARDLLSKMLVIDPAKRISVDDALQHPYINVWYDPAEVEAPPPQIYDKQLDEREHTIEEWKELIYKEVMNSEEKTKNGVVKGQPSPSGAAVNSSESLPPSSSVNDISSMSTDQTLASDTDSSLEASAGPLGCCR
# Tyrosine-protein kinase Lck (Homo sapiens), sequence (P06239 2-509 limits assumed): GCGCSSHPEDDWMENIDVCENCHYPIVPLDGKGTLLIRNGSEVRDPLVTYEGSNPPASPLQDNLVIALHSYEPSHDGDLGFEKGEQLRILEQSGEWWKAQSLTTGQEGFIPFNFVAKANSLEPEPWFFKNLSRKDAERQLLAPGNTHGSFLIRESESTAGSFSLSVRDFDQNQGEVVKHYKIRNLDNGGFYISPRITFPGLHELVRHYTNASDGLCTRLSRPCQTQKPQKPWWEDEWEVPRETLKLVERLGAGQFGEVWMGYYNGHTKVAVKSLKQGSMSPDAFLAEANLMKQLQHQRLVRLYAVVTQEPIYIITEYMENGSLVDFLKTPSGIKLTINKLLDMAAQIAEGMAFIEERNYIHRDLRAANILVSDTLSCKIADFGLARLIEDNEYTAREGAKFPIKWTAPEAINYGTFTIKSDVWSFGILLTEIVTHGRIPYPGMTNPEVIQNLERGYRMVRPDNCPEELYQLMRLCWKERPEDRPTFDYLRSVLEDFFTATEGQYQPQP
# RAF proto-oncogene serine/threonine-protein kinase (Homo sapiens), sequence (P04049 whole entry): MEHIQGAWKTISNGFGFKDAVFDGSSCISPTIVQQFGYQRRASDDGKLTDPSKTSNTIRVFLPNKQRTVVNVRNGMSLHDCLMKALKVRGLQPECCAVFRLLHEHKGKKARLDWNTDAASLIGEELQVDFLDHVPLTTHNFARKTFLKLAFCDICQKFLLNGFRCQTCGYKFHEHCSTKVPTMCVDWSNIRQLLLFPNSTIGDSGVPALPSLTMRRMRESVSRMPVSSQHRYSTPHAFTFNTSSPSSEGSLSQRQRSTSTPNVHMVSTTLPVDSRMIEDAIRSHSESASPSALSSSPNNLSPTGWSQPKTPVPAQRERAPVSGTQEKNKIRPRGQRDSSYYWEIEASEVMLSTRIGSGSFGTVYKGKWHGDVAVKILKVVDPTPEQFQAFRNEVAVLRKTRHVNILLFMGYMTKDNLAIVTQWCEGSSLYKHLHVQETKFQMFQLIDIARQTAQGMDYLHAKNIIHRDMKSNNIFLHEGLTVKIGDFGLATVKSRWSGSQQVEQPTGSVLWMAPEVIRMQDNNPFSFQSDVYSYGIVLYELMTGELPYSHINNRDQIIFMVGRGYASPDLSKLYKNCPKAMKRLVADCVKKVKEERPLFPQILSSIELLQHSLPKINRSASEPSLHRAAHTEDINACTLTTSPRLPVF
# Dual specificity mitogen-activated protein kinase kinase 1 (Homo sapiens), sequence (Q02750 whole entry): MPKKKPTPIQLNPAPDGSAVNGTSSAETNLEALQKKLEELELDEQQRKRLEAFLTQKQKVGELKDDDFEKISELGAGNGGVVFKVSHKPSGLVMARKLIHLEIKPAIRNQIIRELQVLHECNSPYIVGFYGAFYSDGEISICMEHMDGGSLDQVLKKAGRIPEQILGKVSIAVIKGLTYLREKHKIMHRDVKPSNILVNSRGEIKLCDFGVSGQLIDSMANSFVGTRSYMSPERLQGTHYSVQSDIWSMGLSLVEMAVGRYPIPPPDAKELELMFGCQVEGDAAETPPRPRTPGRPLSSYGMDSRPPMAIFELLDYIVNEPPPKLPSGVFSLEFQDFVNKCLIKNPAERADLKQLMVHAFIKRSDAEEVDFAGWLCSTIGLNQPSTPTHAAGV
# Rho-associated protein kinase 2 (Homo sapiens), sequence (O75116 whole entry, looked up): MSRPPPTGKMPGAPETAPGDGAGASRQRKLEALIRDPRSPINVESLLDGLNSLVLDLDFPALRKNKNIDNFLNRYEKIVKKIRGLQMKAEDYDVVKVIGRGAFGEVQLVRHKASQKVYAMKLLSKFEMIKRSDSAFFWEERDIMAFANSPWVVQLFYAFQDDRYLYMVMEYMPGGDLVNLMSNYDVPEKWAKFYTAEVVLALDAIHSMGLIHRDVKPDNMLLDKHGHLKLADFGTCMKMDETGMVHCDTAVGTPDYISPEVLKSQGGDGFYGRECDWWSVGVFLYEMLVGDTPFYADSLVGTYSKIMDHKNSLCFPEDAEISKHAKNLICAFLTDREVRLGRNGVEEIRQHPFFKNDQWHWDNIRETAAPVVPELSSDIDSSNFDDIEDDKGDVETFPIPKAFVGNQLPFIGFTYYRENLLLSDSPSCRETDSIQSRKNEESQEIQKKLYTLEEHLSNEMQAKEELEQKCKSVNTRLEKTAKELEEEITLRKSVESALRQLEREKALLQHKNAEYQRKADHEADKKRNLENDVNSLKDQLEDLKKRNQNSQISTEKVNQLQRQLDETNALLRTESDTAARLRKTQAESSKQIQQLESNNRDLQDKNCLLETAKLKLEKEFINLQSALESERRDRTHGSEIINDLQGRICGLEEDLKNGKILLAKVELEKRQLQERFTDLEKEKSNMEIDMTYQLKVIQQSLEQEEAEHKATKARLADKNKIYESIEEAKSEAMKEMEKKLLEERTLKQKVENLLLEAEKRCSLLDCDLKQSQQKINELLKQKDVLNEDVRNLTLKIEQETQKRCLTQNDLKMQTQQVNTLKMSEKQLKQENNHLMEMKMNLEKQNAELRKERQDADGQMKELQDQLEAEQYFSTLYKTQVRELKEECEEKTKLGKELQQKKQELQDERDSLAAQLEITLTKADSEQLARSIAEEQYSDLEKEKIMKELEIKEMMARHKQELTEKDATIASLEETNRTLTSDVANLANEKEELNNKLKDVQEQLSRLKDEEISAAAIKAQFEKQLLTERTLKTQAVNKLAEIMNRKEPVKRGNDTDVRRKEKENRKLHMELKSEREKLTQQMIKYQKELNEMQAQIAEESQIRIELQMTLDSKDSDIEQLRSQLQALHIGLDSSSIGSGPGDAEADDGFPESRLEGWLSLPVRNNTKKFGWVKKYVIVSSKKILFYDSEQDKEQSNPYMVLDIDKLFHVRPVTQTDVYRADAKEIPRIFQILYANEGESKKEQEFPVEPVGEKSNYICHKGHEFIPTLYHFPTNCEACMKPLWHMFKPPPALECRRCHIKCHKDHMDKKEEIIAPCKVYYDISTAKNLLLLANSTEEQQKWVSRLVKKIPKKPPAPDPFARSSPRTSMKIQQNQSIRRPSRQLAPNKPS
# Mitogen-activated protein kinase 9 (Homo sapiens), sequence (P45984 whole entry, looked up): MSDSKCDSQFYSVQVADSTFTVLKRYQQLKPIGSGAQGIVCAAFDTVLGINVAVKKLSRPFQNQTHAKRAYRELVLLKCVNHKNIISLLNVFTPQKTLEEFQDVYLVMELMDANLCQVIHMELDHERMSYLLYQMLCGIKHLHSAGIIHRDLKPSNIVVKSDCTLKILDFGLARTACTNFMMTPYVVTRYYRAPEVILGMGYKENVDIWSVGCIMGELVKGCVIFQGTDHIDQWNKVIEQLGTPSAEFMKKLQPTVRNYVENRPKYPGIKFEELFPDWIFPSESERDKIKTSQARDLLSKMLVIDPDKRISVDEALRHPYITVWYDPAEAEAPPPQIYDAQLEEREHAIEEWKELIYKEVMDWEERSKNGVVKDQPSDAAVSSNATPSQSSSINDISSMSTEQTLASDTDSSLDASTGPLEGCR
inhibition [1] [%],inhibition [2] [%],inhibition [3] [%],inhibition [4] [%],inhibition [5] [%],inhibition [6] [%],inhibition [7] [%],inhibition [8] [%],inhibition [9] [%],inhibition [10] [%],inhibition [11] [%],inhibition [12] [%],inhibition [13] [%],inhibition [14] [%],inhibition [15] [%],Compound
11,14,34,19,6,32,0,13,0,0,33,39,19,48,22,c1ccc(Nc2ncnc3[nH]cnc23)cc1
16,0,11,3,17,2,7,0,0,0,0,0,4,3,,Clc1ncnc2c1ncn2Cc1ccccc1
0,5,11,4,0,0,0,3,0,1,0,0,5,0,,CSc1ccc(-c2nc3c(Sc4ccccc4)ncnc3n2C)cc1
